In PubChem BioAssay AID692 (The Scripps Research Institute Molecular Screening Center, 2007):
Calls of active or inactive are those of the source.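 Rule for the calls: active = EC50 at or below a set limit; inactive = the rest.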

Target: Steroidogenic factor 1 (Homo sapiens) (UniProt Q13285)
Assay: activation of SF-1 LBD reporter – cell-based, CHO-K1, Gal4-SF-1 LBD, luciferase luminescence, dose response (AID 692)
Conditions: CHO-K1 Gal4-SF1 LBD luciferase reporter
Summary of the method: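 Assay system: CHO-K1 Gal4–SF-1 LBD luciferase reporter cells; Doses: 10 points, 1:3 steps, up to 100 µM; Incubation: compound exposure of cells 20 h at 37 °C; Technique: luminescence; Read-out: % activation vs DMSO/mock-transfected cells, EC50 from four-parameter sigmoidal fit; Benchmarks: DMSO-treated transfected cells and mock-transfected background; Replication: triplicate.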

Chain of Steroidogenic factor 1 (Homo sapiens) (Q13285 whole entry, looked up, the tested form may be a part): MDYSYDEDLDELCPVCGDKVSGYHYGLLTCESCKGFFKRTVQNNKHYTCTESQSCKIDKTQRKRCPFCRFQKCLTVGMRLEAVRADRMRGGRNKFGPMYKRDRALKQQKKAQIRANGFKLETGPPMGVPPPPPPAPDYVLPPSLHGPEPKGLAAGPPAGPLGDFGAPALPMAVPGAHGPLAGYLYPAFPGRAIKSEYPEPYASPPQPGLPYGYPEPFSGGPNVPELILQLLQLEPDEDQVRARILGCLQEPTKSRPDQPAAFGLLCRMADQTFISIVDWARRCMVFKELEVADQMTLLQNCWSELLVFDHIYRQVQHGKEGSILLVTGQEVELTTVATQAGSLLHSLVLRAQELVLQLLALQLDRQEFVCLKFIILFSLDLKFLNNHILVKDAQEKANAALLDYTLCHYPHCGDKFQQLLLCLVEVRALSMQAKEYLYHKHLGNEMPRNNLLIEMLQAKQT

Compound	EC50
C/C(N)=C(/C#N)C(=O)CSc1ccc2c(c1)OCCO2	2.89 µM
CC1(C)CC(=O)C(C=Nc2ccccc2)=C(O)C1	6.83 µM
CC1(C)CC(=O)C(C=Nc2ccc3[nH]ncc3c2)=C(O)C1	> 11 µM (inactive)
COc1ccc(C(=O)/C=C/Nc2cccc(C)n2)cc1OC	0.401 µM

Results, then the compound that gave them:

EC50	Compound
inactive	COc1cc(C2C3C(=O)N(c4ccccc4)C(=O)C3ON2c2ccccc2)ccc1O (stereo not drawn)
3.59 µM	Cc1ccc(C2/C(=C(\O)c3cnn(-c4ccccc4)c3C)C(=O)C(=O)N2CCN(C)C)o1 (stereo not drawn)
2.71 µM	COC(=O)c1ccc(/C(O)=C(\C#N)c2nc3ccccc3s2)cc1
3.76 µM	O=C1CCCC(O)=C1C=Nc1ccc(O)cc1
